Data on seven compounds can be found in ChEMBL document CHEMBL2396525, “Synthesis and anti-HCMV activity of 1-[ω-(phenoxy)alkyl]uracil derivatives and analogues thereof” (Bioorg Med Chem, 2013).

For series [1], the system named is Human immunodeficiency virus 2. Nature of the series: Antiviral activity against HIV2 ROD infected in human CEM cells assessed as inhibition of virus-induced giant cell formation after 4 to 5 days. Format: functional, organism-based. Conditions: ISOLATE ROD, CCRF-CEM. The procedure, abridged: (§1)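 CEM cells at about 3 × 10^5 cells/mL were infected with 100 CCID50 of HIV per mL, with compound dilutions present. They were incubated 4–5 days at 37 °C in humidified CO2, and syncytia were scored microscopically. EC50 is the concentration that inhibits giant cell formation by 50%.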

The subject of series [2] is Human immunodeficiency virus 1. Nature of the series: Antiviral activity against HIV1 3B infected in human CEM cells assessed as inhibition of virus-induced giant cell formation after 4 to 5 days. In kind it is functional, organism-based. Conditions: CCRF-CEM. Put shortly: as §1
Another series concerns Feline coronavirus. Nature of the series: Antiviral activity against Feline coronavirus. In kind it is functional, organism-based.
In another series the test system is Sindbis virus. Nature of the series: Antiviral activity against Sindbis virus. Format: functional, organism-based. Put shortly:
(§2)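 Confluent HEL, Vero, HeLa or MDCK cell cultures were inoculated with 100 CCID50 of virus alongside varying compound concentrations. Cytopathicity was scored when it reached completion in untreated virus controls. EC50 is the concentration that reduces virus-induced cytopathogenicity by 50%.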

Another series deals with Punta Toro virus. Nature of the series: Antiviral activity against Punta Toro virus. In kind it is functional, organism-based. The procedure, abridged:
as §2

In the next series the test system is Influenza B virus. Kind of series: Antiviral activity against Influenza B virus. In kind it is functional, organism-based. Put shortly: (§3)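 The assay was a cell-based cytopathicity inhibition test on confluent monolayers with serial compound dilutions. EC50 was the concentration that reduced virus-induced cytopathicity by 50%.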
Series [3] deals with Mammalian orthoreovirus 1. Nature of the series: Antiviral activity against Reovirus-1. In kind it is functional, organism-based. The procedure, abridged: as §2
Series [4] concerns Influenza A virus. Kind of series: Antiviral activity against Influenza virus A virus H3N2. Format: functional, organism-based. Put shortly: as §3
In another series the test system is Human respirovirus 3. Kind of series: Antiviral activity against Parainfluenza virus 3. Format: functional, organism-based. Put shortly: as §2
The subject of series [5] is Influenza A virus. Kind of series: Antiviral activity against Influenza virus A virus H1N1. In kind it is functional, organism-based. The procedure, abridged:
as §3

Another series relates to Coxsackievirus B4. Nature of the series: Antiviral activity against Coxsackie B4 virus. Format: functional, organism-based. Put shortly: as §2
The test system of series [6] is Vesicular stomatitis virus. Nature of the series: Antiviral activity against Vesicular stomatitis virus. In kind it is functional, organism-based.
The subject of series [7] is Respiratory syncytial virus. Kind of series: Antiviral activity against Respiratory syncytial virus Long. Format: functional, organism-based. Put shortly: as §2
A further series relates to Vaccinia virus. Nature of the series: Antiviral activity against Vaccinia virus Lederle. In kind it is functional, organism-based. Conditions: Orthopoxvirus vaccinia.
Series [8] has as its system Human alphaherpesvirus 3. Nature of the series: Antiviral activity against Varicella-zoster virus YS. Format: functional, organism-based. The procedure, abridged:
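VZV was assayed by plaque formation. Confluent cell cultures received 10 or 100 PFU with varying compound concentrations, and plaques were recorded once complete in untreated infected controls. EC50 is the concentration that reduces plaque formation by 50%.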

For series [9], the system named is Human alphaherpesvirus 3. Nature of the series: Antiviral activity against Varicella-zoster virus OKA. Format: functional. Conditions: strain Oka vaccine. Put shortly: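 Confluent cell monolayers were infected with 10 or 100 PFU of VZV in the presence of serial compound dilutions. Plaque formation was recorded once untreated infected controls reached completion. EC50 was the concentration that reduced plaque formation by 50%.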

The subject of series [10] is Human alphaherpesvirus 2. Nature of the series: Antiviral activity against Herpes simplex virus type 2 Lyons. In kind it is functional, organism-based. Put shortly:
as §2

The subject of series [11] is Human alphaherpesvirus 2. Nature of the series: Antiviral activity against Herpes simplex virus type 2 G. Format: functional, organism-based. Conditions: strain G. Put shortly:
as §2

Series [12] concerns Human alphaherpesvirus 1. Nature of the series: Antiviral activity against thymidine kinase deficient acyclovir-resistant Herpes simplex virus type 1 KOS. In kind it is functional, organism-based.
The test system of series [13] is Human alphaherpesvirus 1. Kind of series: Antiviral activity against Herpes simplex virus type 1 KOS. Format: functional, organism-based. Put shortly:
as §2

A further series deals with HEL. Kind of series: Cytotoxicity against HEL. In kind it is cell-based. Conditions: human.
Series [14] deals with Human betaherpesvirus 5. Kind of series: Antiviral actiivty against Human herpesvirus 5 Davis infected in HEL assessed as reduction of virus-induced plaque formation. In kind it is functional, organism-based. Conditions: Human betaherpesvirus 5, Davis. Put shortly: (§4)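 HCMV strains AD-169 and Davis were tested on confluent human embryonic lung fibroblast monolayers infected with 100 PFU in the presence of serial compound concentrations. Plaques were counted once formation was complete in untreated infected controls. EC50 is the concentration that cuts plaque formation by 50%.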

In series [15] the test system is Human betaherpesvirus 5. Kind of series: Antiviral actiivty against Human herpesvirus 5 AD169 infected in HEL assessed as reduction of virus-induced plaque formation. In kind it is functional, organism-based. Conditions: Human betaherpesvirus 5, AD169. Put shortly: as §4
The nature of series [16]: Cytotoxicity against HEL assessed as minimum cytotoxic concentration required to cause microscopically detectable alteration in cell morphology. Format: cell-based. Conditions: human, HEL cells.

The structures appear in SMILES notation. Activity calls are given as the source filed them. The calls are words filed in the database; no cut-off is given here. Some results are limits rather than exact numbers.

Usually CC50 stands for the concentration giving 50% cytotoxicity. Low readings indicate harm at low concentration, high ones better tolerance by the cells. One may read the EC50 as the concentration that produces a half-maximal response.

Take `CC(C)(C)c1ccc(OCCCCCn2ccc(=O)[nH]c2=O)cc1`: the outcome (in series [1]; in [2]; in the series on Feline coronavirus; with Sindbis virus; in the series with Punta Toro virus; in the series with Influenza B virus) was inactive. Moreover, the outcome (in [3]; with Influenza A virus [4]; in the series with Human respirovirus 3; with Influenza A virus [5]; with Coxsackievirus B4; in [6]) was inactive. In addition, the result (in series [7]; in the series on Vaccinia virus; in the series on Human alphaherpesvirus 3 [8]; in the series with Human alphaherpesvirus 3 [9]; with Human alphaherpesvirus 2 [10]; in the series on Human alphaherpesvirus 2 [11]) was inactive. Also, the outcome with Human alphaherpesvirus 1 [12] and in the series with Human alphaherpesvirus 1 [13] was inactive. For the same compound, half-maximal cytotoxicity with HEL (CC50) was put at 40 µM. Moreover, the half-maximal effective concentration (EC50) in the series on Human betaherpesvirus 5 [14] was 12 µM; in the series on Human betaherpesvirus 5 [15] it was 14 µM. For the same compound, the MCC in series [16] amounted to 100 µM.

Consider `O=c1ccn(CCCCCOc2ccccc2)c(=O)[nH]1`, for which the outcome (in series [1]; in series [2]; with Feline coronavirus; in the series with Sindbis virus; in the series with Punta Toro virus; in the series with Influenza B virus) was inactive. The outcome (in series [3]; in the series on Influenza A virus [4]; in the series with Human respirovirus 3; in the series with Influenza A virus [5]; in the series with Coxsackievirus B4; in series [6]) was inactive. In addition, the outcome (in [7]; in the series with Vaccinia virus; with Human alphaherpesvirus 3 [8]; with Human alphaherpesvirus 3 [9]; in the series on Human alphaherpesvirus 2 [10]; with Human alphaherpesvirus 2 [11]) was inactive. In addition, the result with Human alphaherpesvirus 1 [12] and in the series on Human alphaherpesvirus 1 [13] was inactive. The compound also returned a CC50 in the series on HEL greater than 100 µM. Also, the EC50 in the series on Human betaherpesvirus 5 [14] and in the series with Human betaherpesvirus 5 [15] was greater than 100 µM in each case. The MCC in [16] is greater than 100 µM.

As for `Cc1cn(CCCCCOc2ccc(Br)cc2)c(=O)[nH]c1=O`, the outcome (in [1]; in series [2]; in the series with Feline coronavirus; with Sindbis virus; in the series on Punta Toro virus; in the series with Influenza B virus) was inactive. Besides, the result (in series [3]; with Influenza A virus [4]; in the series with Human respirovirus 3; with Influenza A virus [5]; with Coxsackievirus B4; in series [6]) was inactive. Moreover, the result (in series [7]; with Vaccinia virus; with Human alphaherpesvirus 3 [8]; with Human alphaherpesvirus 3 [9]; in the series on Human alphaherpesvirus 2 [10]; in the series on Human alphaherpesvirus 2 [11]) was inactive. The result in the series with Human alphaherpesvirus 1 [12] and with Human alphaherpesvirus 1 [13] was inactive. The compound further returned a CC50 with HEL greater than 100 µM. Besides, the EC50 in the series on Human betaherpesvirus 5 [14] amounted to 9 µM; in the series on Human betaherpesvirus 5 [15], 8.9 µM. Moreover, the MCC in [16] worked out at 100 µM.

`O=c1ccn(CCCCCCCCOc2ccc(Br)cc2)c(=O)[nH]1`: the outcome (in [1]; in series [2]; in the series on Feline coronavirus; in the series with Sindbis virus; with Punta Toro virus; in the series with Influenza B virus) was inactive. Besides, the outcome (in [3]; with Influenza A virus [4]; in the series on Human respirovirus 3; in the series on Influenza A virus [5]; in the series on Coxsackievirus B4; in series [6]) was inactive. For the same compound, the result (in series [7]; in the series on Vaccinia virus; with Human alphaherpesvirus 3 [8]; with Human alphaherpesvirus 3 [9]; in the series with Human alphaherpesvirus 2 [10]; in the series on Human alphaherpesvirus 2 [11]) was inactive. The result in the series on Human alphaherpesvirus 1 [12] and with Human alphaherpesvirus 1 [13] was inactive. The compound also returned a 50% cytotoxic concentration (CC50) in the series on HEL greater than 100 µM. Besides, the EC50 with Human betaherpesvirus 5 [14] amounted to 8.9 µM; in the series with Human betaherpesvirus 5 [15], 12 µM. In [16], the MCC was no less than 100 µM.

For `N#Cc1ccc(OCCCCCn2ccc(=O)[nH]c2=O)cc1`, the outcome (in series [1]; in [2]; in the series with Feline coronavirus; with Sindbis virus; in the series with Punta Toro virus; in the series with Influenza B virus) was inactive. Besides, the result (in series [3]; in the series with Influenza A virus [4]; in the series with Human respirovirus 3; in the series with Influenza A virus [5]; in the series on Coxsackievirus B4; in series [6]) was inactive. Moreover, the result (in series [7]; in the series with Vaccinia virus; with Human alphaherpesvirus 3 [8]; in the series with Human alphaherpesvirus 3 [9]; in the series on Human alphaherpesvirus 2 [10]; in the series on Human alphaherpesvirus 2 [11]) was inactive. In addition, the outcome with Human alphaherpesvirus 1 [12] and with Human alphaherpesvirus 1 [13] was inactive. In the series with HEL, this compound yielded a CC50 of 100 µM. The concentration giving a half-maximal response (EC50) was determined as 5.5 µM with Human betaherpesvirus 5 [14] and 8.9 µM in the series with Human betaherpesvirus 5 [15]. Further, the MCC in [16] came to 100 µM.

For `Cc1ccc(OCCCCCn2ccc(=O)[nH]c2=O)cc1`, the outcome (in series [1]; in [2]; with Feline coronavirus; in the series with Sindbis virus; with Punta Toro virus; in the series with Influenza B virus) was inactive. The outcome (in series [3]; in the series with Influenza A virus [4]; in the series on Human respirovirus 3; in the series with Influenza A virus [5]; in the series with Coxsackievirus B4; in [6]) was inactive. In addition, the result (in series [7]; with Vaccinia virus; with Human alphaherpesvirus 3 [8]; with Human alphaherpesvirus 3 [9]; in the series on Human alphaherpesvirus 2 [10]; with Human alphaherpesvirus 2 [11]) was inactive. Moreover, the outcome with Human alphaherpesvirus 1 [12] and with Human alphaherpesvirus 1 [13] was inactive. Also, the CC50 in the series with HEL is greater than 100 µM. Also, the EC50 in the series on Human betaherpesvirus 5 [14] and with Human betaherpesvirus 5 [15] was greater than 20 µM in each case. Besides, the MCC in series [16] turned out to be 100 µM.

For `CC(C)c1ccc(OCCCCCn2ccc(=O)[nH]c2=O)cc1`, the outcome (in series [1]; in series [2]; in the series on Feline coronavirus; with Sindbis virus; in the series with Punta Toro virus; with Influenza B virus) was inactive. Further, the outcome (in series [3]; in the series with Influenza A virus [4]; in the series with Human respirovirus 3; in the series with Influenza A virus [5]; in the series with Coxsackievirus B4; in series [6]) was inactive. The result (in series [7]; in the series with Vaccinia virus; with Human alphaherpesvirus 3 [8]; with Human alphaherpesvirus 3 [9]; in the series with Human alphaherpesvirus 2 [10]; in the series with Human alphaherpesvirus 2 [11]) was inactive. Also, the result in the series with Human alphaherpesvirus 1 [12] and in the series on Human alphaherpesvirus 1 [13] was inactive. The compound also came in with a CC50 in the series with HEL greater than 100 µM. The EC50 with Human betaherpesvirus 5 [14] turned out to be 15 µM; in the series on Human betaherpesvirus 5 [15], 25 µM. The MCC in [16] turned out to be 100 µM.
